Reference: PMC6426446 (Bioorganic & medicinal chemistry, 2010)
“Also recorded” adds a separate entry of the source.

Assays:
[1] = test system: CRL-2365 (brain glioblastoma); test: MTT assay CRL-2365; type: cell-based; conditions: Homo sapiens, read-out: IC50 MTT assay CRL-2365
Summary of the method: (§1)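 Standard MTT growth-inhibition assay with DMSO as vehicle. CRL-2365 and CRL-2366 were kept in DMEM; MCF-7, A549 and mouse 3LL in RPMI-1640. Both media carried 10% fetal bovine serum, penicillin G (100 U/mL) and streptomycin (100 μg/mL). MCF-10A breast cells were grown in Mammary Epithelial Growth Medium.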

[2] = test system: CRL-2366 (DNA repair deficient brain glioblastoma); test: MTT assay CRL-2366; type: cell-based; conditions: Homo sapiens, read-out: IC50 MTT assay CRL-2366
Summary of the method: as §1

[3] = test system: MCF-7 human breast carcinoma cells; test: Lactate assay; type: cell-based; conditions: MCF-7 cells, 3 h, varying concentrations
Summary of the method: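 MCF-7 cells seeded at 2 × 10^5 per well and grown 24 h (about 50% confluence). Wells rinsed with pre-warmed Krebs-Ringer buffer, then exposed for 3 h to test compound in buffer against buffer-only controls. Supernatant lactate measured as absorbance change at 363 nm and converted using extinction coefficient 9.1 mM−1 cm−1. Three determinations per point; experiments repeated at least three times.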

NADH fumarate reductase = conditions: cited from earlier work
[4] = biological target: NADH oxidase (complexes I, III and IV) (Bos taurus, UniProt P03887+P17694+P42026); test: NADH oxidase activity in bovine heart submitochondrial particles; type: biochemical; conditions: bovine heart SMP
Sequence of NADH oxidase (complexes I, III and IV) (P03887 whole entry): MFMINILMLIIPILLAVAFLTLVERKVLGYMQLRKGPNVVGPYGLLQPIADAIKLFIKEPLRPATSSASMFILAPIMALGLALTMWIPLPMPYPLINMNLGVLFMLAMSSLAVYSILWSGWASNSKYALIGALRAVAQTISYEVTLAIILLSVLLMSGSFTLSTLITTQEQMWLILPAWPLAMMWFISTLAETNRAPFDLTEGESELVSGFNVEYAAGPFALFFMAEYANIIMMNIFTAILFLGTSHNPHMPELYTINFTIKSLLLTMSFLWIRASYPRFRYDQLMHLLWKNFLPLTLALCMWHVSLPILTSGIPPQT
Sequence of NADH oxidase (complexes I, III and IV) (P42026 38-216): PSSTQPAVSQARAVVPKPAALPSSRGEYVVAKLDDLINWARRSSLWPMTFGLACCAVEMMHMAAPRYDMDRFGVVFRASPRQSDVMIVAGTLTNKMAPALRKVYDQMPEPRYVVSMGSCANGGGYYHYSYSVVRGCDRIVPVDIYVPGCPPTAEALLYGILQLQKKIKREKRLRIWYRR
Sequence of NADH oxidase (complexes I, III and IV) (P17694 34-463): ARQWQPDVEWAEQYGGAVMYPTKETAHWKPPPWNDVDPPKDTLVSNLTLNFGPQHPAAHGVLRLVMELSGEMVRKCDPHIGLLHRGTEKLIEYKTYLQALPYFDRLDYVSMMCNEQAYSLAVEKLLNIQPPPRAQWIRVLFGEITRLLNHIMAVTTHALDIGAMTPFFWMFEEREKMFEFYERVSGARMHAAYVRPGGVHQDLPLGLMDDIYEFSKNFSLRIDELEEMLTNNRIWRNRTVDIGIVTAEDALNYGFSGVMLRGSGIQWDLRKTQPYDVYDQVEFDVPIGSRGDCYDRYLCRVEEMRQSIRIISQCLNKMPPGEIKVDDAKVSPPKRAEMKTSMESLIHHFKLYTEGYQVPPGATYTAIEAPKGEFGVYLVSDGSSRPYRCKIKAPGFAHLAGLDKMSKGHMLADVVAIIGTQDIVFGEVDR

[5] = test system: cultured human and mouse cell lines; test: MTT assay, all tested cell lines; type: cell-based
Summary of the method: as §1

[6] = biological target: NADH-ubiquinone oxidoreductase (mitochondrial complex I) (Bos taurus, UniProt P03887+P17694+P42026); test: NADH-ubiquinone; type: biochemical, bovine; conditions: compared with 12
Sequence of NADH-ubiquinone oxidoreductase (mitochondrial complex I) (P03887 whole entry): as the sequence (P03887 whole entry) above
Sequence of NADH-ubiquinone oxidoreductase (mitochondrial complex I) (P42026 38-216): as the sequence (P42026 38-216) above
Sequence of NADH-ubiquinone oxidoreductase (mitochondrial complex I) (P17694 34-463): as the sequence (P17694 34-463) above

[7] = Stability of purified compound; type: physicochemical

| IC50 [1] [µM] | IC50 [2] [µM] | SMILES | Stimulation of lactate production (in words) [3] | also measured |
| --- | --- | --- | --- | --- |
| > 31 | > 31 | CCCCCCCCC(C)(O)CCc1oc(=O)c(C)c(O)c1C (racemic) [Compound 12, (rac)-6-[3-Hydroxy-3-methylundecyl]-3,5-dimethyl-4-hydroxypyran-2-one] | – | – |
| – | – | CCCCCCCC[C@](C)(O)CCc1oc(OC)c(C)c(=O)c1C [Compound 17, (S)-2-[3-Hydroxy-3-methylundecyl]-6-methoxy-3,5-dimethyl-4H-pyran-4-one] | strongly stimulated | – |
| – | – | CCCCCCCCCC(O)Cc1oc(OC)c(C)c(=O)c1C (stereo not shown) [Compound 1, 2-(2-Hydroxyundecyl)-6-methoxy-3,5-dimethyl-4H-pyran-4-one] | strongly stimulated | Inhibitory activity toward NADH fumarate reductase (in words) (NADH fumarate reductase): strong inhibitory activity |
| – | – | CCCCC(O)Cc1oc(OC)c(C)c(=O)c1C (stereo not shown) [Compound 22, 2-(2-Hydroxyhexyl)-6-methoxy-3,5-dimethyl-4H-pyran-4-one] | weakly stimulated | Inhibition of mitochondrial respiratory chain function (in words) [4]: did not inhibit; also recorded: no inhibitory activity |
| > 31 | > 31 | CCCCCCCC[C@](C)(O)CCc1oc(=O)c(C)c(O)c1C [Compound 14, (S)-6-[3-Hydroxy-3-methylundecyl]-3,5-dimethyl-4-hydroxypyran-2-one] | weakly stimulated | – |
| – | – | COc1oc(CC(O)CCCCCOc2ccc(-c3ccccc3)cc2)c(C)c(=O)c1C (stereo not shown) [Compound 30, 2-[2-Hydroxy-7-(4-phenyl)phenoxyheptyl]-6-methoxy-3,5-dimethyl-4H-pyran-4-one] | strongly stimulated | – |
| – | – | CCCCCCCCC(C)(O)CCc1oc(C)c(C)c(=O)c1C (racemic) [Compound 18, (rac)-2-[3-Hydroxy-3-methylundecyl]-3,5,6-trimethyl-4H-pyran-4-one] | – | Cytotoxicity (in words) [5]: no cytotoxicity |
| – | – | CCCCCCCCC(C)(O)CCc1[nH]c(=O)c(C)c(O)c1C (racemic) [Compound 21, (rac)-6-[3-Hydroxy-3-methylundecyl]-3,5-dimethyl-4-hydroxypyridin-2-one] | – | Potency relative to 12 as inhibitor of NADH-ubiquinone oxidoreductase [6]: more than 10 fold; Stability after purification by preparative thin layer chromatography [7]: rather unstable |
| > 31 | > 31 | CCCCCCCC[C@@](C)(O)CCc1oc(=O)c(C)c(O)c1C [Compound 13, (R)-6-[3-Hydroxy-3-methylundecyl]-3,5-dimethyl-4-hydroxypyran-2-one] | – | – |
